We go through 16 molecules from ChEMBL document CHEMBL1157436, “Efficient synthesis and neuroprotective effect of substituted 1,3-diphenyl-2-propen-1-ones” (2008).

Holding throughout (format): functional
The nature of test [1]: DPPH radical scavenging activity at 100 uM. For orientation: DPPH is a stable violet radical that fades when it is reduced.
Test [2] can be described thus: DPPH radical scavenging activity at 10 uM.
The nature of test [3]: Neuroprotective effect against glutamate-induced toxicity in ICR mouse cultured cortical neurons assessed as cell viability at 10 uM. The settings on record: Cortical neurone, read-out: Activity. An outline of the steps:
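Cultured cortical neurons were co-treated with 60 µM glutamate and compound for 24 h at 37 °C. WST-1 was then added at 1:10 in the conditioned medium for 2 h at 37 °C. Formazan absorbance was read at 450 nm against a 650 nm reference and normalized to untreated control wells. Data are mean ± SE of three independent experiments in triplicate.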

Test [4] in a line: DPPH radical scavenging activity at 50 uM.
Test [5] is described as follows: DPPH radical scavenging activity at 200 uM.
The test system of test [6] is BV-2. Description: Inhibition of NO production in LPS-induced mouse BV2 microglia cells at 10 uM. An outline of the steps: (§1)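 BV-2 microglia were exposed to LPS (1 µg/mL) alone or with compound at 10 or 20 µM for 24 h at 37 °C. Nitrite was then measured in medium sampled at the end of incubation. Data are mean ± SE of three independent experiments, each run in triplicate.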

Test [7] relates to BV-2. Description: Inhibition of NO production in LPS-induced mouse BV2 microglia cells at 20 uM. An outline of the steps: as §1

For `COc1ccc(/C=C/C(=O)c2cc(F)c(F)c(F)c2)cc1O`, the Activity was determined as 3.25% in test [1]; 1.99% in test [2]; 2.71% in test [4]; 5.29% in test [5]; 25.07 µM in test [6]; 22 µM in test [7]. Besides, the viability at 10 µM in test [3] amounted to 63%.
With `COc1cccc(/C=C/C(=O)c2ccc3c(c2)OCO3)c1O`, the Activity in test [1] came out at 18.6%; in test [2] it was 13.9%; in test [4], 14.9%; in test [5], 22.2%; in test [6] it was 22.62 µM; in test [7] it was 16.44 µM. Also, the viability at 10 µM in test [3] was determined as 56%.
For the molecule `COc1cc(/C=C/C(=O)c2ccccc2)ccc1O`, the Activity was 14.4% in test [1]; 7.53% in test [2]; 11.8% in test [4]; 22.6% in test [5]; 16.14 µM in test [6]; 13.16 µM in test [7]. Besides, in test [3], the viability at 10 µM is 62%.
`COc1ccc(C(=O)/C=C/c2cccc(OC)c2O)cc1F`: the Activity was 2.42% in test [1]; 1.74% in test [2]; 1.14% in test [4]; 2.87% in test [5]; 19.55 µM in test [6]; 14.19 µM in test [7]. The viability at 10 µM in test [3] is 75%.
For the molecule `COc1cc(/C=C/C(=O)c2ccc(OC)c(F)c2)ccc1O`, the Activity in test [1] was 28.4%; in test [2], 17.8%; in test [4], 18.9%; in test [5], 37.5%; in test [6], 14.21 µM; in test [7] it was 6.23 µM. Besides, the viability at 10 µM in test [3] turned out to be 79%.
On to `COc1ccc(/C=C/C(=O)c2ccc3c(c2)OCO3)cc1O`, for which the Activity is 9.63% in test [1]; 8.75% in test [2]; 9.14% in test [4]; 11% in test [5]; 21.3 µM in test [6]; 12.44 µM in test [7]. In test [3], the viability at 10 µM stood at 69%.
For `COc1cc(/C=C/C=O)ccc1O`, the Activity in test [1] came to 0.43%; in test [2], 2.37%; in test [4], 0.28%; in test [5] it was 10.6%.
For the molecule `COc1cc(/C=C/C(=O)c2cc(F)c(F)c(F)c2)ccc1O`, the Activity was determined as 32% in test [1]; 22.9% in test [2]; 23.5% in test [4]; 38% in test [5]; 19.82 µM in test [6]; 12.11 µM in test [7]. Also, in test [3], the viability at 10 µM stood at 61%.
As for `COc1cccc(/C=C/C(=O)c2cc(F)c(F)c(F)c2)c1O`, the Activity is 5.5% in test [1]; 3.08% in test [2]; 3.28% in test [4]; 6.81% in test [5]; 18.05 µM in test [6]; 14.72 µM in test [7]. In addition, in test [3], the viability at 10 µM was 71%.
Consider `COc1cc(/C=C/C(=O)c2ccc3c(c2)OCO3)ccc1O`, for which the Activity in test [1] was found to be 14.1%; in test [2], 7.9%; in test [4], 12%; in test [5] it was 25.1%; in test [6], 12.63 µM; in test [7], 11.32 µM. Moreover, the viability at 10 µM in test [3] was determined as 79%.
As for `COc1ccc(/C=C/C(=O)c2ccc3c(c2)OCO3)cc1OC`, the Activity was 1.75% in test [1]; 3.27% in test [2]; 1.95% in test [4]; 1.56% in test [5]; 25.69 µM in test [6]; 20.6 µM in test [7]. For the same molecule, the viability at 10 µM in test [3] was 61%.
As to `Cc1c(C)c2c(c(C)c1O)CCC(C)(C(=O)O)O2` (stereo not drawn), the Activity in test [1] turned out to be 62.4%; in test [2] it was 12.1%; in test [4], 30.2%; in test [5], 78.2%.
With `COc1ccc(/C=C/C(=O)c2ccccc2)cc1O`, the Activity in test [1] amounted to 2.05%; in test [2] it was 1.26%; in test [4], 1.46%; in test [5], 5.38%; in test [6], 18.93 µM; in test [7], 16.04 µM. For the same molecule, the viability at 10 µM in test [3] was determined as 67%.
Take `COc1ccc(/C=C/C(=O)c2ccc(OC)c(F)c2)cc1O`: the Activity in test [1] turned out to be 2.73%; in test [2], 1.55%; in test [4], 1.68%; in test [5] it was 5.02%; in test [6], 23.4 µM; in test [7], 19.98 µM. The viability at 10 µM in test [3] was determined as 80%.
Regarding `COc1cccc(/C=C/C(=O)c2ccccc2)c1O`, the Activity worked out at 7.94% in test [1]; 5.4% in test [2]; 6.09% in test [4]; 11% in test [5]; 17.62 µM in test [6]; 15.69 µM in test [7]. Besides, the viability at 10 µM in test [3] worked out at 58%.
For the molecule `Oc1ccc(/C=C/c2cc(O)cc(O)c2)cc1`, the Activity in test [1] was found to be 28.4%; in test [2] it was 9.45%; in test [4], 8.44%; in test [5], 33.8%.
